Here are results for 7 compounds from ChEMBL document CHEMBL5149993, “Rational Design of Photochromic Analogues of Tricyclic Drugs” (J Med Chem, 2021).

The source made the active and inactive calls. No cut-off for these calls is given here.

A short description of data set [1]: Displacement of [3H]-QNB from Wistar rat brain membrane mAChR assessed as inhibition constant incubated for 30 mins by radioligand competitive binding assay. The format is cell membranes. In short, it runs like this: (§1)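 Female Wistar rat cortex membranes (30 μg protein) in tris-HCl with 6 mM MgCl₂, 200 pM [³H]QNB (Kd 40 pM), ligands from 1 or 10 nM to 300 μM; 30 min at 37 °C equilibrium. Filtration through GF/C filters, scintillation counting. Nonspecific binding defined with 2 μM atropine. One-site competitive fits gave IC50 and Ki; n = 4 per isomer, n = 2 for reference.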
For orientation: Loss of bound radioactivity is the signal in a displacement assay; it reports binding, not function.

The nature of data set [2]: Displacement of [3H]-QNB from Wistar rat brain membrane mAChR incubated for 30 mins by radioligand competitive binding assay. The format is cell membranes. In short, it runs like this:
as §1

Data set [3] is described as follows: Thermal stability of the compound assessed as half life. The format is physicochemical.
For data set [4], the target named is T1, Muscarinic acetylcholine receptor M1 (Homo sapiens) (UniProt P11229).
T1 sequence (whole entry): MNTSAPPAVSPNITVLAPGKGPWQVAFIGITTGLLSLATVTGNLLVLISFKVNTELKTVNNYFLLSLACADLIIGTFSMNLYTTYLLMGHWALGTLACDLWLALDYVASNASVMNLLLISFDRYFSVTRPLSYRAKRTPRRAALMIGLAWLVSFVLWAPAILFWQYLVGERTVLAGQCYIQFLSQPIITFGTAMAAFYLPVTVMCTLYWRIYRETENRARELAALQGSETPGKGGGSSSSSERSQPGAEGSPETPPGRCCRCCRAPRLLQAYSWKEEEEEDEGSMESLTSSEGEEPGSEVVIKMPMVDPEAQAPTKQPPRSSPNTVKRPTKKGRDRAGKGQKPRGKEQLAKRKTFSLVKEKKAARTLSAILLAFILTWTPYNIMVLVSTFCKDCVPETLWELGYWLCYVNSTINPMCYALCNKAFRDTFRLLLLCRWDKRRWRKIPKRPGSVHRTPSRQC
Nature of the data set: Antagonist activity at human M1 mAChR receptor expressed in HEK cells assessed as reduction in total cell response at 100 uM by real-time calcium imaging method relative to control. The format is functional, cell-based. On the set-up: scale not given: the % may be the effect or the level left. Summed up:
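tsA201 cells transiently transfected with human M1 (± R-GECO1), used 48–72 h post-transfection. OGB-1 AM loading at 10 μM final, 30 min, 37 °C; HEPES bath pH 7.4 with 2 mM CaCl₂. Test at 100 μM against 0.5 μM ACh; cis formed by 2 min 365 nm pre-illumination or continuous 460 nm light. Responses normalized to 0.5 μM ACh maximum; Wilcoxon signed rank test.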

Data set [5] deals with T2, Muscarinic acetylcholine receptor M1 (Homo sapiens, UniProt P11229).
T2 sequence (P11229 whole entry): T1 sequence (whole entry)
Nature of the data set: Displacement of [3H]-pirenzepine from human recombinant M1 receptor expressed in CHO cells incubated for 60 mins by topcount scintillation counter method. The format is cell-based. Summed up:
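Membranes from CHO cells with human M1 (45 μg protein), 2 nM [³H]pirenzepine (Kd 13 nM), 60 min at 22 °C. Nonspecific binding with 1 μM atropine. GF/B filtration, scintillation counting. Tested at 1, 10 and 100 μM after 30 min 365 nm irradiation of DMSO stock; % inhibition, duplicate.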

The next data set deals with Cardiac atrium. Nature of the data set: Anticholinergic activity in isolated CD1 mouse CCh-induced bradycardia atrium assessed as recovery of CCh-indued contraction frequency at 100 uM. The format is functional, tissue-based. Summed up: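 Right atria from CD1 male mice, 10–12 weeks, in carbogenated Krebs, pH 7.4, under 0.2 g tension. Isometric recording of spontaneous contractions after 5–10 min equilibration. Bradycardia induced with CCh 10⁻⁶ M; test compound then added and beats/min measured.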

Data set [6] addresses Muscarinic acetylcholine receptor M2 (human) (UniProt P08172). The experiment in a line: Displacement of [3H]AF-DX384 from human recombinant M2 receptor expressed in CHO cells by topcount scintillation counter method.

For orientation: Ki means a dissociation constant, usually derived from enzyme kinetics or from competition with a known ligand. For orientation: IC50 means the point on the concentration scale where inhibition reaches its midpoint. Turning to `CN1CCN(CC(=O)Nc2ccccc2/N=N/c2ccc(N(C)C)cc2)CC1`, the Ki in data set [1] stood at 5.3 µM. The half-maximal inhibitory concentration (IC50) in data set [2] amounted to 33 µM.

In general, half-life refers to the time in which the quantity being followed falls by half. Regarding `CN1CCN(CC(=O)Nc2ccccc2/N=N\c2cccnc2)CC1.Cl.Cl`, the half-life in data set [3] came to 1.18 h. Besides, the Ki in data set [1] was found to be 7 µM. Moreover, in data set [2], the IC50 was determined as 42 µM.

As for `CN1CCN(CC(=O)Nc2ccccc2/N=N\c2ccc(N(C)C)cc2)CC1`, in data set [4], the Activity stood at 14%. In data set [1], the Ki worked out at 5.3 µM. Also, the IC50 in data set [2] worked out at 32 µM.

As for `CN1CCN(CC(=O)Nc2ccccc2/N=N/c2ccccc2)CC1.Cl.Cl`, the Activity in data set [4] (filed as antagonist) worked out at 64%. Further, the half-life in data set [3] turned out to be 3.03 h. Also, in data set [1], the Ki worked out at 1.7 µM. The same compound showed an IC50 in data set [2] of 9.9 µM.

Turning to `CN1CCN(CC(=O)Nc2ccccc2/N=N\c2ccccc2)CC1.Cl.Cl`, the Activity in data set [4] (filed as antagonist) is 73%. In addition, in data set [3], the half-life was 3.03 h. For the same compound, in data set [1], the Ki was 1.5 µM. For the same compound, the IC50 in data set [2] amounted to 9.2 µM; in data set [5] it was 1.9 µM; in data set [6], 28 µM. In addition, the outcome with Cardiac atrium was Active.

As for `CN1CCN(CC(=O)Nc2ccccc2/N=N/c2cccnc2)CC1.Cl.Cl`, the half-life in data set [3] is 1.18 h. For the same compound, the Ki in data set [1] was determined as 6.4 µM. This compound also came in with an IC50 in data set [2] of 38 µM.

On to `CN1CCN(CC(=O)N2c3ccccc3C(=O)Nc3cccnc32)CC1`, for which the outcome in the data set on Cardiac atrium was Active.
